This note sets out measurements from ChEMBL document CHEMBL1132144, “Synthesis of 9-O-substituted derivatives of 9-hydroxy-5, 6-dimethyl-6H-pyrido[4,3-b]carbazole-1-carboxylic acid (2-(dimethylamino)ethyl)amide and their 10- and 11-methyl analogues with improved antitumor activity” (J Med Chem, 1999).

In test [1] the test system is Mus musculus. The experiment in a line: Percent median survival time of mice injected with P388 leukemia, at a intravenous compound dose of 320 mg/kg.
For test [2], the system named is Mus musculus. Kind of test: Long-term survivors among 7 mice infected with P388 leukemia, scored on day 60 at 320 mg/kg dose on day 1. In kind it is functional. Summed up:
(§1)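 B6D2F1 mice in groups of 6–7 received 10^6 P388 cells ip on day 0. Dihydrochloride salts dissolved in water were injected iv on day 1 or on days 1, 5 and 9, at three doses and then five. Read-outs were % T/C (median survival treated/control × 100) and long-term survivors on day 60, both at the optimal dose (no toxic death, weight loss <20%).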

The next test has as its system L1210. The experiment in a line: Inhibition of murine L1210 leukemia cell proliferation measured by the MTT assay. In kind it is functional, cell-based. Conditions: Mus musculus. Summed up:
(§2)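 Murine L1210 leukemia and B16 melanoma cells were grown in RPMI 1640 with 10% fetal calf serum, 2 mM L-glutamine, penicillin/streptomycin and 10 mM HEPES (pH 7.4). Cells were exposed to nine serial drug dilutions in triplicate for about four doubling times (L1210 48 h, B16 96 h), then read by microculture tetrazolium (MTT) assay. IC50 is the concentration halving optical density versus untreated controls, averaged over ≥2 independent experiments.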
Background: Tetrazolium dyes change colour on reduction, which living cells bring about.

The subject of the next test is B16. Kind of test: Inhibition of murine B16 melanoma cell proliferation measured by the MTT assay. In kind it is functional, cell-based. To be noted: Mus musculus. In outline: as §2
Test [3] deals with Mus musculus. Kind of test: Percent median survival time of mice injected with P388 leukemia, at a intravenous compound dose of 80 mg/kg.
The subject of test [4] is Mus musculus. The experiment in a line: Long-term survivors among 7 mice infected with B16 melanoma, scored on day 90 at 320 mg/kg dose on day 1. It is filed as functional.
In test [5] the test system is Mus musculus. Kind of test: Percent median survival time of mice injected with B16 melanoma, at a intraperitoneal compound dose of 20 mg/kg.
The subject of test [6] is Mus musculus. The experiment in a line: Percent median survival time of mice intraperitoneally injected with P388 leukemia was determined from tested at 80 mg/kg at day1 dose to that of control. To be noted: route intraperitoneal. In kind it is functional. In outline:
(§3)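 P388 leukemia in B6D2F1 mice (groups of 6–7), 10^6 cells inoculated ip on day 0. Dihydrochloride salts were dissolved in water and given iv on day 1 or on days 1, 5, 9. Three doses were tested, then five if active. %T/C = median survival treated/control × 100, reported at the optimal dose (no toxic death, weight loss <20%), from one or two representative experiments.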

Test [7] relates to Mus musculus. The experiment in a line: Long-term survivors among 6 mice infected with P388 leukemia, scored on day 60 at 80 mg/kg dose. It is filed as functional. In outline:
(§4)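 B6D2F1 mice in groups of 6–7 were inoculated ip on day 0 with 10^6 P388 cells. Dihydrochloride salts were dissolved in water and given iv on day 1 or on days 1, 5 and 9. Doses ranged from a low nontoxic dose to a toxic one. Long-term survivors were counted at day 60.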

Test [8] deals with Mus musculus. Kind of test: Long-term survivors among 6 mice infected with P388 leukemia, scored on day 60 at 40 mg/kg dose. It is filed as functional. In outline: as §4
Test [9] concerns Mus musculus. The experiment in a line: Percent median survival time of mice intraperitoneally injected with P388 leukemia was determined from tested at 40 mg/kg at day1,5,9 dose to that of control. It is filed as functional. Conditions: route intraperitoneal. In outline: as §3
Test [10] deals with Mus musculus. Kind of test: Long-term survivors among 7 mice infected with B16 melanoma, scored on day 90 at 20 mg/kg dose on day 1. It is filed as functional.
The test system of test [11] is Mus musculus. Kind of test: Long-term survivors among 7 mice infected with P388 leukemia, scored on day 90 at 20 mg/kg dose on day 1. In kind it is functional.
In test [12] the test system is Mus musculus. The experiment in a line: Percent median survival time of mice injected with P388 leukemia, at a subcutaneous compound dose of 20 mg/kg on day 1, 5, 9. In kind it is functional.
Test [13] concerns Mus musculus. Kind of test: Percent median survival time of mice injected with B16 melanoma, at a intraperitoneal compound dose of 10 mg/kg.
The subject of test [14] is Mus musculus. The experiment in a line: Long-term survivors among 7 mice infected with B16 melanoma, scored on day 90 at 240 mg/kg dose on day 1. It is filed as functional.
In test [15] the test system is Mus musculus. The experiment in a line: Percent median survival time of mice injected with P388 leukemia at 160 mg/Kg dose; not tested. In kind it is functional.
Test [16] relates to Mus musculus. Kind of test: Percent median survival time of mice injected with B16 melanoma at 80 mg/Kg subcutaneous dose; not tested. It is filed as functional.
For test [17], the system named is Mus musculus. Kind of test: Long-term survivors among 7 mice infected with P388 leukemia, scored on day 60 at 240 mg/kg dose on day 1. It is filed as functional. Summed up: as §1
Test [18] has as its system Mus musculus. The experiment in a line: Percent median survival time of mice injected with P388 leukemia at 240 mg/Kg dose; not tested. It is filed as functional.
In test [19] the test system is Mus musculus. Kind of test: Long-term survivors among 12 mice infected with P388 leukemia, scored on day 60 at 40 mg/kg dose on day 1. It is filed as functional. Summed up: as §4
The subject of test [20] is Mus musculus. Kind of test: Percent median survival time of mice injected with P388 leukemia, at dose of 40 mg/kg on day 1. It is filed as functional. Summed up: as §3
Test [21] relates to Mus musculus. The experiment in a line: Percent median survival time of mice injected with B16 melanoma, at a intraperitoneal compound dose of 5 mg/kg.
Test [22] concerns Mus musculus. Kind of test: Long-term survivors among 21 mice infected with B16 melanoma, scored on day 90 at 5 mg/kg dose.
Test [23] deals with Mus musculus. Kind of test: Percent median survival time of mice injected with P388 leukemia, at dose of 20 mg/kg on day 1, 5, 9. It is filed as functional. In outline: as §3
Test [24] relates to Mus musculus. Kind of test: Long-term survivors among 12 mice infected with P388 leukemia, scored on day 60 at 20 mg/kg dose on day 1, 5, 9. In kind it is functional. In outline:
as §4

Test [25] deals with Mus musculus. The experiment in a line: Long-term survivors among 12 mice infected with P388 leukemia, scored on day 60 at 10 mg/kg dose on day 1, 5, 9. In kind it is functional. In outline: as §4
Test [26] concerns Mus musculus. Kind of test: Percent median survival time of mice injected with P388 leukemia, at a subcutaneous compound dose of 10 mg/kg. In kind it is functional.
The subject of test [27] is Mus musculus. The experiment in a line: Long-term survivors among 12 mice infected with P388 leukemia, scored on day 60 at 20 mg/kg dose on day 1. It is filed as functional. In outline: as §4
Test [28] concerns Mus musculus. Kind of test: Percent median survival time of mice injected with P388 leukemia, at a subcutaneous compound dose of 20 mg/kg. In kind it is functional.
Test [29] deals with Mus musculus. Kind of test: Long-term survivors among 7 mice infected with B16 melanoma, scored on day 90 at 40 mg/kg dose on day 1, 5, 9. In kind it is functional.

Where only a bound is given, the exact number is not on record here.

What is called T/C is the ratio of treated to control. As a reminder, the IC50 is the point on the concentration scale where inhibition reaches its midpoint. A high value points to weaker potency. In the case of `Cc1c2ccnc(C(=O)NCCN(C)C)c2cc2c3cc(OC(=O)CCC(NC(=O)OC(C)(C)C)C(=O)O)ccc3n(C)c12` (configuration not stated), the T/C in the test with Mus musculus [1] and with Mus musculus [3] was greater than 614% throughout. Moreover, the LTS in the test with Mus musculus [2] and in the test with Mus musculus [4] was 0 throughout. In addition, the IC50 came to 89.3 nM in the test with L1210 and 4 nM in the test on B16.

Consider `Cc1c2ccnc(C(=O)NCCN(C)C)c2cc2c3cc(OC(=O)N(C)C)ccc3n(C)c12`, for which the figures for the T/C with Mus musculus [5], with Mus musculus [6] and in the test on Mus musculus [9] were 161%, 124% and 119%, respectively. In addition, the IC50 was determined as 1850 nM with L1210 and 2670 nM with B16. For the same compound, the LTS in the test on Mus musculus [7] and with Mus musculus [8] was 0 throughout.

Turning to `CCOCCC(=O)Oc1ccc2c(c1)c1cc3c(C(=O)NCCN(C)C)nccc3c(C)c1n2C`, the LTS in the test with Mus musculus [10] and in the test on Mus musculus [11] was 0 in each case. Moreover, the IC50 in the test with L1210 worked out at 5.7 nM; with B16 it was 3 nM. For the same compound, the T/C in the test on Mus musculus [12] came out at 222%; in the test on Mus musculus [13] it was 157%.

As for `Cc1c2ccnc(C(=O)NCCN(C)C)c2cc2c3cc(OC(=O)NCCC(=O)O)ccc3n(C)c12`, the LTS with Mus musculus [14] and in the test with Mus musculus [17] was 0 each time. In addition, the IC50 in the test on L1210 turned out to be 654 nM; with B16, 78.7 nM. In addition, the T/C in the test on Mus musculus [15] was 109%; in the test on Mus musculus [16], 138%; with Mus musculus [18], 109%.

For the compound `Cc1c2c(C(=O)NCCN(C)C)nccc2c(C)c2c1c1cc(OC(=O)CCCC(=O)O)ccc1n2C`, the LTS came out at 11 in the test with Mus musculus [19], 0 in the test with Mus musculus [22] and 11 with Mus musculus [24]. Further, the IC50 with L1210 was 34 nM; with B16 it was 1.4 nM. Besides, the T/C in the test on Mus musculus [20] is reported as greater than 640%; in the test on Mus musculus [21], 202%; in the test on Mus musculus [23], greater than 640%.

For the compound `Cc1c2ccnc(C(=O)NCCN(C)C)c2cc2c3cc(OC(=O)C4C[C@@H]4c4ccccc4)ccc3n(C)c12` (some centres not stated), the IC50 with L1210 was 30.9 nM; in the test with B16 it was 14.1 nM. Also, the LTS in the test on Mus musculus [25], with Mus musculus [27] and with Mus musculus [29] was 0 in each case. For the same compound, the T/C is 152% with Mus musculus [26], 129% in the test with Mus musculus [21] and 146% in the test with Mus musculus [28].
